We go through 56 compounds from PubChem BioAssay AID488805 (Broad Institute, 2010).

Calls of active or inactive are those of the source.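 The calls were made as follows: active = luminescence gain over solvent baseline above 10% of the positive control response, limit may shift with hit yield; inactive = the rest, including opposite-direction effects.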

One assay relates to U2OS HRE-luciferase reporter, HIF pathway activation, luminescence. As to the kind of experiment: HIF pathway activators, HRE-luciferase reporter, dose response, cell-based, U2OS HRE-luc, luminescence, dry powder, set 2 (AID 488805).
Settings: not given
In outline: (§1)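 Test system: U2OS cells with HRE-luciferase reporter. Quantity: 6,000 cells per well. Times: compound exposure 24 h at 37 °C, 21% O2. Measured by: Steady-Glo luminescence.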
As to `Cc1cccc(CNc2nc(-c3ccccn3)nnc2-c2ccccc2)c1`, the AC50 is 3.29 µM. The same measure, in the same setting: the figure for `c1ccc(-c2nnc(-c3ccccn3)nc2NCC2CCCCC2)cc1` is 3.12 µM. The same measure, in the same setting: the figure for `O=C(NCCCN1CCOCC1)c1cc(-c2ccccc2)on1` is 9.51 µM; for `c1ccc(-c2nnc(-c3ccccn3)nc2N2CCC(N3CCOCC3)CC2)cc1` it is 8.79 µM; for `O=C(NCCCn1ccnc1)c1cc(-c2ccccc2)on1` it is 8.16 µM. Take `OCCCNc1nc(-c2ccccn2)nnc1-c1ccccc1`: the AC50 is 21.3 µM. On to `CC(C)(C)CCNc1nc(-c2ccccn2)nnc1-c1ccccc1`, for which the concentration at half-maximal activity (AC50) was 2.59 µM. Same read-out and setting: the figure for `O=C(NCCCCO)c1cc(-c2ccccc2)on1` is 10.5 µM; for `c1ccc(-c2nnc(-c3ccccn3)nc2NCC2CC2)cc1` it is 12.3 µM.

As to `c1ccc(-c2nnc(-c3ccccn3)nc2NCCCN2CCOCC2)cc1`, the AC50 is 11 µM. Turning to `c1ccc(CNc2nc(-c3ccccn3)nnc2-c2ccccc2)cc1`, the AC50 is 7.03 µM.

For `CN1CCN(c2nc(-c3ccccn3)nnc2-c2ccccc2)CC1`, the half-maximal activity concentration (AC50) was 14.5 µM. The same measure, in the same setting: the figure for `Cc1ccc(CNc2nc(-c3ccccn3)nnc2-c2ccccc2)cc1` is 3.29 µM; for `Cc1ccccc1CNc1nc(-c2ccccn2)nnc1-c1ccccc1` it is 6.05 µM. Same read-out and setting: the figure for `Cc1ccc(Nc2nc(-c3ccccn3)nnc2-c2ccccc2)cn1` is 27.9 µM; for `c1ccc(-c2nnc(Nc3nc(-c4ccccn4)nnc3-c3ccccc3)s2)cc1` it is 6.81 µM.

As to `c1ccc(-c2csc(Nc3nc(-c4ccccn4)nnc3-c3ccccc3)n2)cc1`, the AC50 is 2.84 µM. Still for that read-out and setting: the figure for `CN(C)c1nc(-c2ccccn2)nnc1-c1ccccc1` is 11.7 µM; for `Cc1cccc(Nc2nc(-c3ccccn3)nnc2-c2ccccc2)n1` it is 25.6 µM.

On to `c1ccc(-c2nnc(-c3ccccn3)nc2N2CCN(c3ccncc3)CC2)cc1`, for which the AC50 is 8.32 µM. As to `c1ccc(-c2nnc(-c3ccccn3)nc2Nc2cnc3ccccc3n2)cc1`, the concentration at half-maximal activity (AC50) is 6.4 µM.

With `OCC1CCN(c2nc(-c3ccccn3)nnc2-c2ccccc2)CC1`, the AC50 was 18.7 µM.

Consider `C=CCNc1nc(-c2ccccn2)nnc1-c1ccccc1`, for which the concentration at half-maximal activity (AC50) was 8.3 µM. On the same count and under the same terms, the figure for `c1ccc(-c2nnc(-c3ccccn3)nc2NCCN2CCOCC2)cc1` is 18.1 µM; for `c1ccc(-c2nnc(-c3ccccn3)nc2Nc2nc3ccccc3s2)cc1` it is 8.19 µM.

System in the next assay: not listed separately
The description is as above. Particulars: U2OS HRE-luciferase reporter, HIF pathway activation, luminescence; at 0.056 µM; stronger effect = higher value. In a few lines: as §1
With `O=C(NCc1ccccc1)c1cc(-c2ccccc2)on1`, the max activation is 1.94% (inactive). With `Cc1ccc(CNC(=O)c2cc(-c3ccccc3)on2)cc1`, the max activation was -4.17% (inactive). Take `O=C(NCCN1CCCCC1)c1cc(-c2ccccc2)on1`: the max activation was -1.17% (inactive). The same measure, in the same setting: the figure for `O=C(Nc1nnc(-c2ccccc2)s1)c1cc(-c2ccccc2)on1` is -3.85% (inactive). Still for that read-out and setting: the figure for `Cn1c(NC(=O)c2cc(-c3ccccc3)on2)nc2ccccc21` is 1.19% (inactive); for `O=C(NC1CCc2ccccc2C1)c1cc(-c2ccccc2)on1` (stereo unspecified) it is -4.31% (inactive); for `O=C(Nc1ncc2ccccc2n1)c1cc(-c2ccccc2)on1` it is 0.964% (inactive).

Consider `O=C(c1cc(-c2ccccc2)on1)N1CCC(CO)CC1`, for which the max activation is -6.22% (inactive).

Staying with this assay, now noted: U2OS HRE-luciferase reporter, HIF pathway activation, luminescence; at 0.16 µM; stronger effect = higher value.
Regarding `O=C(NCC1CCCCC1)c1cc(-c2ccccc2)on1`, the max activation is 1.14% (inactive).

Still in this assay, the particulars now being: U2OS HRE-luciferase reporter, HIF pathway activation, luminescence; at 0.5 µM; stronger effect = higher value.
As for `O=C(Nc1ncc(-c2ccccc2)o1)c1cc(-c2ccccc2)on1`, the max activation is -7.77% (inactive). As for `O=C(Nc1cn2ccccc2n1)c1cc(-c2ccccc2)on1`, the max activation was -5.84% (inactive). The same measure, in the same setting: the figure for `Cc1cccc(CNC(=O)c2cc(-c3ccccc3)on2)c1` is -4.69% (inactive); for `Cn1c(-c2ccccc2)cnc1Nc1nc(-c2ccccn2)nnc1-c1ccccc1` it is -0.998% (inactive); for `CN(C)CCNC(=O)c1cc(-c2ccccc2)on1` it is -2.73% (inactive). Still for that read-out and setting: the figure for `O=C(Nc1ccc2ccccc2n1)c1cc(-c2ccccc2)on1` is -5.52% (inactive). Turning to `Cc1ccccc1CNC(=O)c1cc(-c2ccccc2)on1`, the max activation was 2.16% (inactive).

Still in this assay, the particulars now being: U2OS HRE-luciferase reporter, HIF pathway activation, luminescence; at 4.6 µM; stronger effect = higher value.
In the case of `CC(C)(C)CCNC(=O)c1cc(-c2ccccc2)on1`, the max activation was 1.55% (inactive). For `O=C(Nc1nc2ccccc2s1)c1cc(-c2ccccc2)on1`, the max activation was -2.04% (inactive). Still for that read-out and setting: the figure for `O=C(c1cc(-c2ccccc2)on1)N1CCN(c2ccncc2)CC1` is 6.21% (inactive); for `O=C(c1cc(-c2ccccc2)on1)N1CCC(N2CCOCC2)CC1` it is 1.93% (inactive). Still for that read-out and setting: the figure for `O=C(Nc1nc(-c2ccccc2)cs1)c1cc(-c2ccccc2)on1` is 6.53% (inactive); for `O=C(NC1Cc2ccccc2C1)c1cc(-c2ccccc2)on1` it is 2.61% (inactive).

The same assay, now with this note: U2OS HRE-luciferase reporter, HIF pathway activation, luminescence; at 13.5 µM; stronger effect = higher value.
As to `O=C(NCC1CC1)c1cc(-c2ccccc2)on1`, the max activation is 7.82% (inactive).

As for `O=C(NCCCO)c1cc(-c2ccccc2)on1`, the max activation is 8.74% (inactive).

Staying with this assay, now noted: U2OS HRE-luciferase reporter, HIF pathway activation, luminescence; at 38 µM; stronger effect = higher value.
As for `CN1CCN(C(=O)c2cc(-c3ccccc3)on2)CC1`, the max activation is -5.2% (inactive). On the same count and under the same terms, the figure for `O=C(c1cc(-c2ccccc2)on1)N1CCc2cccnc21` is 2.94% (inactive). For the compound `O=C(Nc1cnc2ccccc2c1)c1cc(-c2ccccc2)on1`, the max activation was 2.22% (inactive).

For `O=C(c1cc(-c2ccccc2)on1)N1CCC(N2CCCC2)CC1`, the max activation was 3.88% (inactive).

As for `Cn1c(-c2ccccc2)cnc1NC(=O)c1cc(-c2ccccc2)on1`, the max activation was 2.14% (inactive). The same measure, in the same setting: the figure for `Cc1cccc(NC(=O)c2cc(-c3ccccc3)on2)n1` is -6.71% (inactive); for `Cc1ccc(NC(=O)c2cc(-c3ccccc3)on2)cn1` it is 4.68% (inactive).
